Laboratory results: article PMC11865470 (Communications Biology, 2025)

Assays:
Format in all cases: cell-based
mouse Otop3 (mOtop3) = target: T1, mouse Otop3 (mOtop3) (Mus musculus, UniProt Q80UF9); assay: whole-cell patch-clamp, pH 5.5-evoked currents; conditions: 10 μM
T1 sequence (Q80UF9 1-577): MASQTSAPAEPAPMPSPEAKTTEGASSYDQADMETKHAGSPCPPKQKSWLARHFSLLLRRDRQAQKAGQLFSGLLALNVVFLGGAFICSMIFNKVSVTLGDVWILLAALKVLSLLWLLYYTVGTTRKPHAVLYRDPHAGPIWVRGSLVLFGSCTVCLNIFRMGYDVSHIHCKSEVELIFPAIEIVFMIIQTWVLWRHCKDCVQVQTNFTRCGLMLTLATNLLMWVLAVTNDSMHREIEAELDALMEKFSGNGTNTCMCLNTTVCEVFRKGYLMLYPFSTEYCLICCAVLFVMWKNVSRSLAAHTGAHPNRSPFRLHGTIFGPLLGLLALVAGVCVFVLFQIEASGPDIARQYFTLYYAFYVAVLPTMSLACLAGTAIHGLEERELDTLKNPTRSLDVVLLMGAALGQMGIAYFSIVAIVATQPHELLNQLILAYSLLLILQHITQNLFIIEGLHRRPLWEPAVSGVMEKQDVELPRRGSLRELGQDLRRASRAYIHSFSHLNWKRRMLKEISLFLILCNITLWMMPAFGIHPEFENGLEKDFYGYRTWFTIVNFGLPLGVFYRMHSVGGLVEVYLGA
How it was run: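 Channel plasmid (2.5 μg) was co-transfected with EGFP plasmid (0.5 μg) using Lipofectamine 2000 into PAC-knockout HEK293T cells. Whole-cell recording 16–24 h after seeding, with Cs-aspartate pipette solution (pH 7.3). Currents evoked by pH 5.5 bath (160 mM NMDG-Cl, 2 mM CaCl2, 10 mM MES); test compound 10 μM.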

KV3.3 = target: T2, KV3.3 (Mus musculus, UniProt Q63959); assay: whole-cell patch-clamp, off-target channel, 10 μM compound; conditions: vs 0.1% DMSO
T2 sequence (Q63959 1-769): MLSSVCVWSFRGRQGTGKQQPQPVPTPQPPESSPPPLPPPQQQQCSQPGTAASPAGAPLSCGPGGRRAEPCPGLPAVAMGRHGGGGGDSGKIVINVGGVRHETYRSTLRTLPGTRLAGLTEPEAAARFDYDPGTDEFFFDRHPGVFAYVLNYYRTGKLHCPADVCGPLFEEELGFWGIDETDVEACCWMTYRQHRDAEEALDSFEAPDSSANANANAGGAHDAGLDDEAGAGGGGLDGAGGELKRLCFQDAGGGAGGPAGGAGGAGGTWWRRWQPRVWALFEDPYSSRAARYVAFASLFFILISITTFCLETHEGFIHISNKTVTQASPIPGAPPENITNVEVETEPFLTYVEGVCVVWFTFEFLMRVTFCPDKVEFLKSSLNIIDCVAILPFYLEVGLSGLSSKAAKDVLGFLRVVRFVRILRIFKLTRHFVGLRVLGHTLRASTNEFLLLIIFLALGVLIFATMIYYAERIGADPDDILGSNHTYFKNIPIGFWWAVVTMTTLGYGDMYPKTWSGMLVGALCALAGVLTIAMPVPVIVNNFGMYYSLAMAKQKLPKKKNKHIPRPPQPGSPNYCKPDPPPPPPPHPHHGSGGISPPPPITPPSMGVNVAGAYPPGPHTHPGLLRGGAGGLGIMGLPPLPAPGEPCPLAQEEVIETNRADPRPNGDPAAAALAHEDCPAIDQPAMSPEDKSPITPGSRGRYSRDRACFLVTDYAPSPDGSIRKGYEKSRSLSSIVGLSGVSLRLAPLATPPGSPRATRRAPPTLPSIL
How it was run: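 KV channels in transiently transfected HEK293T cells, whole-cell. Pipette (mM): 140 KCl, 2.5 MgCl2, 11 EGTA, 10 HEPES, pH 7.4. Bath (mM): 145 NaCl, 2.8 KCl, 2 CaCl2, 1 MgCl2, 10 glucose, 10 HEPES, pH 7.4. 0.1% DMSO bath applied, then 10 μM test compound. DMSO vs compound inhibition ratio compared by unpaired t-test, n = 5.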

Kir4.1 = target: T3, Kir4.1 (Homo sapiens, UniProt P78508); assay: whole-cell patch-clamp, off-target channel, 10 μM compound; conditions: vs 0.1% DMSO
T3 sequence (P78508 1-379): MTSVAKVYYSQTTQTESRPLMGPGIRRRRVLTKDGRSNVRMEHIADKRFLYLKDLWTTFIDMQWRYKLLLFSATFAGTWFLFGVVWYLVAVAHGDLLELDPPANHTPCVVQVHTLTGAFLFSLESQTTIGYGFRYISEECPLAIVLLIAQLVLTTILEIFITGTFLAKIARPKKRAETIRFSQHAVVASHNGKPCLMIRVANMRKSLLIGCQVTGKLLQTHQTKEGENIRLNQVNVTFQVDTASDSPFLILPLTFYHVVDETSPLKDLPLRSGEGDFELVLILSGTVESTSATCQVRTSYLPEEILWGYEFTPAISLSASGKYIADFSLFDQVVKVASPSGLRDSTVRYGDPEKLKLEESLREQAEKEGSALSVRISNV
How it was run: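 Kir channels in transfected HEK293T cells, whole-cell. Pipette (mM): 135 KCl, 2 MgCl2, 10 HEPES, 1 EGTA, 4 Na2-ATP, pH 7.3. Bath (mM): 135 NaCl, 5 KCl, 1.5 CaCl2, 1 MgCl2, 10 HEPES, 10 glucose, pH 7.4. 0.1% DMSO bath applied before 10 μM test compound. Inhibition ratios compared by unpaired t-test, n = 5.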

| effect on pH 5.5-evoked mOtop3 currents (mouse Otop3 (mOtop3)) | sensitivity of channel to compound (KV3.3) | sensitivity of channel to compound (Kir4.1) | Compound |
| --- | --- | --- | --- |
| did not affect | completely resistant | completely resistant | Cc1cc(NC(=O)c2ccc(Br)o2)ccc1NC(=O)c1ccco1 [B2FAMP, 5-Bromo-N-[4-(2-furoylamino)-3-methylphenyl]-2-furamide] |
| did not affect | completely resistant | completely resistant | Cc1ccc(C(=O)Nc2ccc3ccccc3c2)o1 [MFaN, 5-methyl-N-2-naphthyl-2-furamide] |
| did not affect | completely resistant | completely resistant | CC(C)c1noc2ncc(C(=O)c3ccccc3O)cc12 [HIMOP, (2-hydroxyphenyl)-(3-propan-2-yl-5-isoxazolo[5,4-b]pyridinyl)methanone] |
